The values below come from the M2OR odorant receptor database.

Settings in all cases: stereoisomer not certain
One assay deals with O10H2. The method, boiled down: (§1)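 Each entry records the cell line, G-protein, co-transfected protein and tags used. Methods varied with the source, often transient luciferase assays in mammalian cell lines. A receptor–molecule pair is called responsive (active) if the original authors judged its signal statistically different from baseline and non-responsive (inactive) otherwise.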

In the next assay the test system is O10G7 I28V. The method, boiled down: as §1
A further assay has as its system O10H3 R54H. The method, boiled down: as §1
The test system of a further assay is O10H4 I50V. Summed up: as §1
Another assay relates to O10H5 S268Y. The method, boiled down:
as §1

For the next assay, the system named is O10J1 M62I I103M. The method, boiled down: as §1
The next assay relates to O10J1 M62I. The method, boiled down:
as §1

The test system of a further assay is O10J3 Q235R E319G. Summed up:
as §1

For another assay, the system named is O10P1 R195K. Summed up:
as §1

Another assay relates to O10Q1 E12D. The method, boiled down: as §1
O10Q1 E12D, sequence (as listed by the source, stated change not applied): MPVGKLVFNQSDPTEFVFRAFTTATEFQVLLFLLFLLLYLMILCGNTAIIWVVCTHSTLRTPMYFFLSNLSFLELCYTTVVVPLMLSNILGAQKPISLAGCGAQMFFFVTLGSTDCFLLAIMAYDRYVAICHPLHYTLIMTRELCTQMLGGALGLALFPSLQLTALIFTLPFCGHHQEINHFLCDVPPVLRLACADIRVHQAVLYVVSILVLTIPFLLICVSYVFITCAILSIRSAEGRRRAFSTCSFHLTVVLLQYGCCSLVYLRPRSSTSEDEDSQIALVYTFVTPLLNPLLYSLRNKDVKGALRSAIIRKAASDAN

O10H2, sequence (as listed by the source): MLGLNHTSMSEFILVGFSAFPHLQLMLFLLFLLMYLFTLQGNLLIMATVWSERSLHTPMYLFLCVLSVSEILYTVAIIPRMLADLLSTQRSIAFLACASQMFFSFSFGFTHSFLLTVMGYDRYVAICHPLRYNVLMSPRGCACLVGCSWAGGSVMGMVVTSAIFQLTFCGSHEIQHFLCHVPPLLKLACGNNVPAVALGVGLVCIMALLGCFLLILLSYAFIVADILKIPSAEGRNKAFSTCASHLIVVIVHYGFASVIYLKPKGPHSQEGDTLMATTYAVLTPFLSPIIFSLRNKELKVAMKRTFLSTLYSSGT
O10P1 R195K, sequence (as listed by the source, stated change not applied): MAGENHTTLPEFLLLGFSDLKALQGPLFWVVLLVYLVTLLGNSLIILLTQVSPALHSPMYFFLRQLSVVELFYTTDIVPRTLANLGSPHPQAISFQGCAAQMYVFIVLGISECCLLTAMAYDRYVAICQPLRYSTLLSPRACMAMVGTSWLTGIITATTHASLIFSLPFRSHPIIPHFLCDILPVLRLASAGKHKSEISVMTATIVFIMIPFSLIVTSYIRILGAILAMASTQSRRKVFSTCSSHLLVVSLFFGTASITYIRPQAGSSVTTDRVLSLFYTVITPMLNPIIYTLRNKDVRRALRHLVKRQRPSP
O10H4 I50V, sequence (as listed by the source, stated change not applied): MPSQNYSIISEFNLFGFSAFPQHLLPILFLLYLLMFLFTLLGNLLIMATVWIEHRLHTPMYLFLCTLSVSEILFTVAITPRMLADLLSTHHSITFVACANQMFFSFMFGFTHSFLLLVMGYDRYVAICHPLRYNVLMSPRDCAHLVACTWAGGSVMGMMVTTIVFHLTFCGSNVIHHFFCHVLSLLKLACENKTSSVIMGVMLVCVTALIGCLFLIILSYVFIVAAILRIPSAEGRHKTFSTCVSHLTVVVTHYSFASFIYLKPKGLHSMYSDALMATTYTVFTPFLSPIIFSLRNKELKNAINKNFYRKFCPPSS
O10H3 R54H, sequence (as listed by the source, stated change not applied): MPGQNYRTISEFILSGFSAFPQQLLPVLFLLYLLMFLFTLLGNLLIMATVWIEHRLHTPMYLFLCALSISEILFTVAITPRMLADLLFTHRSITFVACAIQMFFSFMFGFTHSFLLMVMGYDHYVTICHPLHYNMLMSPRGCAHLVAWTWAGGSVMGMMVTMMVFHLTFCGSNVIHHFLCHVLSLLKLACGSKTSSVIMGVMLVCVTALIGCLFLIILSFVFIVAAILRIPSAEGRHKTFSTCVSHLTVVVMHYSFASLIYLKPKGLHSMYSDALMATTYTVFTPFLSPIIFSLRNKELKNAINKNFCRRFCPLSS
O10J1 M62I, sequence (as listed by the source, stated change not applied): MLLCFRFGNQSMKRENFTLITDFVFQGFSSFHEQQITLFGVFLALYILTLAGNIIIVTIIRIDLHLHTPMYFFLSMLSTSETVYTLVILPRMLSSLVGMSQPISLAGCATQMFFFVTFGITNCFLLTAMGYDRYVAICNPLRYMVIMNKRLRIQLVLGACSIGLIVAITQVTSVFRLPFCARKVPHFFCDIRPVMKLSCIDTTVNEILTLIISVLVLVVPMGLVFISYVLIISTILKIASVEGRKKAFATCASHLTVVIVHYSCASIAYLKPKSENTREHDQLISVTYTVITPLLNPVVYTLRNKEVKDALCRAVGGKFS
O10G7 I28V, sequence (as listed by the source, stated change not applied): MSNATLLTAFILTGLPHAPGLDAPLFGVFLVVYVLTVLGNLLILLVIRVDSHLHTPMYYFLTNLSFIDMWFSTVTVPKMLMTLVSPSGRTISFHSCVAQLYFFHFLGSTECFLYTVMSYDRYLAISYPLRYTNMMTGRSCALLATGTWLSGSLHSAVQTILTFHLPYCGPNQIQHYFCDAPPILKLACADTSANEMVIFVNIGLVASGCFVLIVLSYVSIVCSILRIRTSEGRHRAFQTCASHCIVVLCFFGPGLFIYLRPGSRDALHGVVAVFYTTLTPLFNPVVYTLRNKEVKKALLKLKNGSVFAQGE
O10H5 S268Y, sequence (as listed by the source, stated change not applied): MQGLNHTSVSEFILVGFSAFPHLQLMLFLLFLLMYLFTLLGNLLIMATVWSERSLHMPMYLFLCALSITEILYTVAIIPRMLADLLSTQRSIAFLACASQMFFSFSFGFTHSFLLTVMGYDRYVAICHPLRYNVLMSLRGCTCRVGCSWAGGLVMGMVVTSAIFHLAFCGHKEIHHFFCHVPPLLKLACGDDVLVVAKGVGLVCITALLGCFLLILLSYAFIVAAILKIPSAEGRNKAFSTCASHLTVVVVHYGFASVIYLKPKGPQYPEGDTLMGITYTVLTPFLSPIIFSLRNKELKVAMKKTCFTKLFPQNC

For the compound `O=CC=Cc1ccccc1`, the “odorant receptor agonist call” value in the assay with O10H2 is “active”.
As to `C=CCOC(=O)Cc1ccccc1`, the “odorant receptor agonist call” value with O10G7 I28V, with O10H2, with O10H3 R54H, in the assay with O10H4 I50V, in the assay with O10H5 S268Y and in the assay on O10J1 M62I I103M was “inactive” each time. Also, the “odorant receptor agonist call” value in the assay on O10J1 M62I, in the assay with O10J3 Q235R E319G, in the assay with O10P1 R195K and in the assay with O10Q1 E12D was “inactive” throughout.
